Measurements published in ChEMBL document CHEMBL1123012, “Ellipticine derivatives with an affinity to the estrogen receptor, an approach to develop intercalating drugs with a specific effect on the hormone-dependent breast cancer” (J Med Chem, 1985).

Columns and labels:
Calf thymus DNA = assay: Inhibitory concentration against ethidium bromide binding to DNA; type: nucleic-acid assay; conditions: Bos taurus
Method in brief: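 Fluorometric competition with ethidium bromide bound to sonicated calf thymus DNA, 20 °C, 0.02 M sodium acetate pH 5.5. Final DNA 2.5 × 10^-6 M (base pairs), ethidium 5 × 10^-6 M; competitor added in portions. Excitation 546 nm, emission 590 nm. Bound ethidium per base pair plotted vs rf (competitor/DNA bp). rf50 taken at 50% displacement of bound ethidium.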

L1210 [1] = assay: Lethal concentration required to reduce cloning efficiency of L1210 cell line to a factor of 0.37 after 24 hour exposure; type: cell-based; conditions: mouse, l1210, 24 h
L1210 [2] = assay: The effective dose against L1210 cell growth; type: functional; conditions: Mus musculus, read-out: ED50 (the source's name)
Method in brief: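 Exponentially growing L1210 cells (1 × 10^5/mL) in RPMI 1640 with 10% fetal calf serum, penicillin, streptomycin and 60 µM β-mercaptoethanol. Exposed to a range of drug concentrations in nonagitated suspension for 24 h at 37 °C, 5% CO2. Cells counted electronically; duplicate treated cultures compared with triplicate untreated controls. ED50 taken from percent inhibition plotted against log concentration.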

COc1ccc2[nH]c3c(C)c4cc[n+](CC(=O)NCCCCCN(CCOc5ccc(/C(=C(/Cl)c6ccccc6)c6ccccc6)cc5)C(=O)C[n+]5ccc6c(C)c7[nH]c8ccc(OC)cc8c7c(C)c6c5)cc4c(C)c3c2c1
rf50 (Calf thymus DNA): 10

COc1ccc2[nH]c3c(C)c4cc[n+](CC(=O)N(CCCCCN)CCOc5ccc(/C(=C(/Cl)c6ccccc6)c6ccccc6)cc5)cc4c(C)c3c2c1.[Cl-]
rf50 (Calf thymus DNA): 0.7 | Co (L1210 [1]): 9 µM | EC50 (L1210 [2]): 5 µM

Cc1c2cc[n+](CCNC(=O)CC3(C)CC[C@H]4[C@@H]5CCc6cc(O)ccc6[C@H]5CC[C@@]43C)cc2c(C)c2c1[nH]c1ccccc12.[Br-] (stereo partly specified)
rf50 (Calf thymus DNA): 1.5 | Co (L1210 [1]): 0.15 µM | EC50 (L1210 [2]): 0.5 µM

Cc1c2cc[n+](CC(=O)NCCCCCNCCOc3ccc(/C(=C(/Cl)c4ccccc4)c4ccccc4)cc3)cc2c(C)c2c1[nH]c1ccc(O)cc12.[Cl-]
rf50 (Calf thymus DNA): 0.32 | Co (L1210 [1]): > 10 µM | EC50 (L1210 [2]): 4 µM

COc1ccc2[nH]c3c(C)c4cc[n+](CC(=O)NCCCCCNCCOc5ccc(/C(=C(/Cl)c6ccccc6)c6ccccc6)cc5)cc4c(C)c3c2c1
rf50 (Calf thymus DNA): 0.86

CCN(CC)CCOc1ccc(/C(=C(/Cl)c2ccccc2)c2ccccc2)cc1
rf50 (Calf thymus DNA): 20

Cc1c2cc[n+](CC(=O)NCCCCCN(CCOc3ccc(/C(=C(/Cl)c4ccccc4)c4ccccc4)cc3)C(=O)C[n+]3ccc4c(C)c5[nH]c6ccc(O)cc6c5c(C)c4c3)cc2c(C)c2c1[nH]c1ccc(O)cc12.[Cl-].[Cl-]
rf50 (Calf thymus DNA): 4.8 | Co (L1210 [1]): > 10 µM | EC50 (L1210 [2]): 4 µM

CCN(CC)CCOc1ccc(/C(=C(\Cl)c2ccccc2)c2ccccc2)cc1
rf50 (Calf thymus DNA): 20
